Assay results: ChEMBL document CHEMBL2086314, “Synthesis and anticonvulsant activity of new N-Mannich bases derived from 3-(2-fluorophenyl)- and 3-(2-bromophenyl)-pyrrolidine-2,5-diones. Part II” (Bioorg Med Chem, 2012)
Activity calls are given as the source filed them. The calls are words filed in the database; no cut-off is given here.

What was measured:
Mus musculus [1] = experiment: Anticonvulsant activity in ip dosed CF-1 albino mouse assessed as protection from maximal electric shock-induced seizures measured after 0.5 hrs; format: functional; settings: read-out: MED
In short: (§1)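 Male CF-1 mice dosed ip at 30, 100 or 300 mg/kg, suspension in 0.5% methylcellulose/water. MES: corneal electrodes primed with electrolyte containing anaesthetic, 50 mA, 60 Hz, 0.2 s. Examined 0.5 and 4 h after dosing. Value is the minimum dose protecting half or more of the animals.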

Mus musculus [2] = experiment: Anticonvulsant activity in ip dosed CF-1 albino mouse assessed as protection from maximal electric shock-induced seizures measured after 4 hrs; format: functional; settings: read-out: MED; in short: as §1
Mus musculus [3] = experiment: Neurotoxicity in CF-1 albino mouse assessed as motor impairment at 300 mg/kg, ip measured after 0.5 hrs by rotarod test; format: toxicity, organism-based; parameters: dose 300 mg/kg, route intraperitoneal; settings: in vivo
In short: (§2)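 Rotarod neurotoxicity in male CF-1 mice given ip doses of 30, 100 or 300 mg/kg (0.5% methylcellulose suspension), examined 0.5 and 4 h after dosing. Impairment means failing to hold balance on the rod for 1 min. Value is the minimum dose causing toxicity in half or more of the animals; response comments are recorded.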

Mus musculus [4] = experiment: Neurotoxicity in CF-1 albino mouse assessed as motor impairment at 300 mg/kg, ip measured after 4 hrs by rotarod test; format: toxicity, organism-based; parameters: dose 300 mg/kg, route intraperitoneal; settings: in vivo; in short: as §2
Rattus norvegicus [5] = experiment: Anticonvulsant activity in Sprague-Dawley rat assessed as protection from maximum electric shock-induced seizures at 30 mg/kg, po measured after 0.25 hrs; format: functional
In short: (§3)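 Male Sprague–Dawley rats, four per group, given 30 mg/kg orally as a suspension in 0.5% methylcellulose/water. MES stimulus 150 mA, 60 Hz, 0.2 s via corneal electrodes. Tested at 0.25, 0.5, 1, 2 and 4 h; value is rats protected out of four.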

Rattus norvegicus [6] = experiment: Anticonvulsant activity in Sprague-Dawley rat assessed as protection from maximum electric shock-induced seizures at 30 mg/kg, po measured after 0.5 hrs; format: functional; in short: as §3
Rattus norvegicus [7] = experiment: Anticonvulsant activity in Sprague-Dawley rat assessed as protection from maximum electric shock-induced seizures at 30 mg/kg, po measured after 1 hr; format: functional; in short: as §3
Rattus norvegicus [8] = experiment: Anticonvulsant activity in Sprague-Dawley rat assessed as protection from maximum electric shock-induced seizures at 30 mg/kg, po measured after 2 hrs; format: functional; in short: as §3
Rattus norvegicus [9] = experiment: Anticonvulsant activity in Sprague-Dawley rat assessed as protection from maximum electric shock-induced seizures at 30 mg/kg, po measured after 4 hrs; format: functional; in short: as §3
Rattus norvegicus [10] = experiment: Neurotoxicity in Sprague-Dawley rat assessed as motor impairment at 30 mg/kg, po by rotarod test; format: toxicity, organism-based; parameters: dose 30 mg/kg, route oral; settings: in vivo
In short: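 Male Sprague–Dawley rats, four animals, oral 30 mg/kg in 0.5% methylcellulose/water. Motor impairment on the rotarod (failure to keep balance for 1 min) assessed alongside MES at five times from 0.25 to 4 h.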

Mus musculus [11] = experiment: Anticonvulsant activity in ip dosed CF-1 albino mouse assessed as protection from maximal electric shock-induced seizures; format: functional
In short: (§4)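 ED50 and TD50 determined in male CF-1 mice after ip dosing (0.5% methylcellulose suspension) at the previously estimated time of peak effect. MES 50 mA, 60 Hz, 0.2 s. Groups of eight, with doses varied until at least three points fell between 10–90% protection or motor impairment. Regression gives ED50/TD50 with 95% confidence intervals; PI = TD50/ED50.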

[12] = Neurotoxicity in ip dosed CF-1 albino mouse assessed as motor impairment by rotarod test; format: toxicity, organism-based; settings: in vivo
Mus musculus [13] = organism: Mus musculus; experiment: Protective index, ratio of TD50 for CF-1 albino mouse to ED50 for CF-1 albino mouse assessed as protection from maximum electric shock-induced seizures; format: functional; in short: as §4
Mus musculus [14] = experiment: Anticonvulsant activity in ip dosed maximal electric shock-induced CF-1 albino mouse assessed as time of peak effect; format: functional; in short: as §4
Mus musculus [15] = experiment: Anticonvulsant activity in CF-1 albino mouse assessed as protection against 6 Hz psychomotor seizure at 100 mg/kg, ip measured after 0.25 hrs; format: functional; settings: route intraperitoneal
In short: (§5)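 6-Hz psychomotor seizure in male CF-1 mice, compound suspended in 0.5% methylcellulose/water, given ip (100 or 75 mg/kg). Corneal stimulation with 0.2 ms monopolar rectangular pulses at 6 Hz for 3 s, 32 mA, constant-current device. Protected if normal exploratory behaviour resumes within 10 s. Tested 0.25–4 h after dosing; value is mice protected out of four.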

Mus musculus [16] = experiment: Anticonvulsant activity in CF-1 albino mouse assessed as protection against 6 Hz psychomotor seizure at 100 mg/kg, ip measured after 0.5 hrs; format: functional; settings: route intraperitoneal; in short: as §5
Mus musculus [17] = experiment: Anticonvulsant activity in CF-1 albino mouse assessed as protection against 6 Hz psychomotor seizure at 100 mg/kg, ip measured after 1 hr; format: functional; settings: route intraperitoneal; in short: as §5
Mus musculus [18] = experiment: Anticonvulsant activity in CF-1 albino mouse assessed as protection against 6 Hz psychomotor seizure at 100 mg/kg, ip measured after 2 hrs; format: functional; settings: route intraperitoneal; in short: as §5
Mus musculus [19] = experiment: Anticonvulsant activity in CF-1 albino mouse assessed as protection against 6 Hz psychomotor seizure at 100 mg/kg, ip measured after 4 hrs; format: functional; settings: route intraperitoneal; in short: as §5
Mus musculus [20] = experiment: Anticonvulsant activity in CF-1 albino mouse assessed as protection from maximal electric shock-induced seizures at 100 mg/kg, ip measured after 0.25 hrs; format: functional, organism-based; parameters: dose 100 mg/kg
Mus musculus [21] = experiment: Anticonvulsant activity in CF-1 albino mouse assessed as protection from maximal electric shock-induced seizures at 100 mg/kg, ip measured after 1 hr; format: functional, organism-based; parameters: dose 100 mg/kg
Mus musculus [22] = experiment: Anticonvulsant activity in CF-1 albino mouse assessed as protection from maximal electric shock-induced seizures at 300 mg/kg, ip measured after 0.5 hrs; format: functional, organism-based; parameters: dose 300 mg/kg; in short: as §1
Rattus norvegicus [23] = experiment: Anticonvulsant activity in po dosed Sprague-Dawley rat assessed as protection from maximum electric shock-induced seizures; format: functional
In short: (§6)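 Male Sprague–Dawley rats dosed orally (0.5% methylcellulose suspension). MES 150 mA, 60 Hz, 0.2 s; rotarod impairment is failure to keep balance for 1 min. Groups of eight, at the previously estimated time of peak effect, with doses varied until at least three points fell in the 10–90% range. ED50/TD50 with 95% confidence intervals from regression; PI = TD50/ED50.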

[24] = Neurotoxicity in po dosed Sprague-Dawley rat assessed as motor impairment measured at time of peak effect by rotarod test; format: toxicity, organism-based; settings: in vivo; in short: as §6
Rattus norvegicus [25] = organism: Rattus norvegicus; experiment: Protective index, ratio of TD50 for Sprague-Dawley rat to ED50 for Sprague-Dawley rat assessed as protection from maximum electric shock-induced seizures; format: functional; in short: as §6
Rattus norvegicus [26] = experiment: Anticonvulsant activity in po dosed maximum electric shock-induced Sprague-Dawley rat assessed as time of peak effect; format: functional; in short: as §6
Mus musculus [27] = experiment: Neurotoxicity in CF-1 albino mouse assessed as motor impairment, ip measured after 4 hrs by rotarod test; format: toxicity, organism-based; settings: in vivo
Mus musculus [28] = experiment: Anticonvulsant activity in CF-1 albino mouse assessed as protection from maximal electric shock-induced seizures at 300 mg/kg, ip measured after 4 hrs; format: functional, organism-based; parameters: dose 300 mg/kg; in short: as §1
Mus musculus [29] = experiment: Neurotoxicity in ip dosed CF-1 albino mouse assessed as motor impairment measured after 0.5 hrs by rotarod test; format: toxicity, organism-based; settings: in vivo; in short: as §2
Mus musculus [30] = experiment: Neurotoxicity in CF-1 albino mouse assessed as tonic extension at 300 mg/kg, ip measured after 0.5 hrs by rotarod test; format: toxicity, organism-based; parameters: dose 300 mg/kg, route intraperitoneal; settings: in vivo; in short: as §2
Mus musculus [31] = experiment: Anticonvulsant activity in CF-1 albino mouse assessed as protection against subcutaneous pentylenetetrazol-induced seizures at 300 mg/kg, ip measured after 0.5 hrs; format: functional, organism-based; parameters: dose 300 mg/kg
In short: (§7)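 scPTZ test in male CF-1 mice. Compound suspended in 0.5% methylcellulose/water, ip at 30, 100 or 300 mg/kg. Pentylenetetrazole 85 mg/kg (CD97, clonic seizures lasting at least 5 s) given subcutaneously at the test time, read at 0.5 and 4 h. Value is the minimum dose protecting half or more of the animals.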

Mus musculus [32] = experiment: Anticonvulsant activity in CF-1 albino mouse assessed as protection against subcutaneous pentylenetetrazol-induced seizures at 300 mg/kg, ip measured after 4 hrs; format: functional, organism-based; parameters: dose 300 mg/kg; in short: as §7

| Compound | minimal effective dose (Mus musculus [2]) [mg/kg] | Activity (Mus musculus [3]) | Activity (Mus musculus [4]) | Activity (Rattus norvegicus [5]) [%] | Activity (Rattus norvegicus [6]) [%] | Activity (Rattus norvegicus [7]) [%] | Activity (Rattus norvegicus [8]) [%] | Activity (Rattus norvegicus [9]) [%] | Activity (Rattus norvegicus [10]) | ED50 (Mus musculus [11]) [mg/kg] | TD50 [12] [mg/kg] | Ratio TD50/ED50 (Mus musculus [13]) | Time (Mus musculus [14]) [h] | Activity (Mus musculus [22]) | further results |
| --- | --- | --- | --- | --- | --- | --- | --- | --- | --- | --- | --- | --- | --- | --- | --- |
| O=C1CC(c2ccccc2F)C(=O)N1CN1CCN(c2cccc(C(F)(F)F)c2)CC1 (racemic) | 100 | Non-toxic | Non-toxic | 25 | 100 | 100 | 100 | 50 | Non-toxic | 41.4 | > 500 | >12.09 | 4 | – | minimal effective dose (Mus musculus [1]): 300 mg/kg; Activity (Mus musculus [15]): 25%; Activity (Mus musculus [16]): 75%; Activity (Mus musculus [17]): 0%; Activity (Mus musculus [18]): 25%; Activity (Mus musculus [19]): 25%; Activity (Mus musculus [20]): Active; Activity (Mus musculus [21]): Active |
| O=C1CC(c2ccccc2Br)C(=O)N1CN1CCN(c2ccc(F)cc2)CC1 (racemic) | 100 | Non-toxic | Non-toxic | 25 | 25 | 25 | 50 | 75 | Non-toxic | 79.9 | 466 | 5.83 | 4 | inactive | ED50 (Rattus norvegicus [23]): 7.4 mg/kg; TD50 [24]: 62.4 mg/kg; Ratio TD50/ED50 (Rattus norvegicus [25]): 8.43; Time (Rattus norvegicus [26]): 4 h |
| O=C1CC(c2ccccc2F)C(=O)N1CN1CCN(c2ccc(F)cc2)CC1 (racemic) | 30 | Non-toxic | – | 0 | 0 | 0 | 25 | 50 | Non-toxic | 101 | 166 | 1.65 | 4 | inactive | MTC (Mus musculus [27]): 300 mg/kg |
| Cl.O=C1CC(c2ccccc2Br)C(=O)N1CN1CCN(Cc2ccccc2)CC1 (racemic) | – | – | Non-toxic | – | – | – | – | – | – | – | – | – | – | inactive | Activity (Mus musculus [28]): inactive; MTC (Mus musculus [29]): 300 mg/kg; Activity (Mus musculus [30]): Toxic; Activity (Mus musculus [31]): inactive; Activity (Mus musculus [32]): inactive |
